MBD2 DNA inh: inhibitors of human MBD2 binding to methylated oligonucleotide. inhibition, % at 4.4 µM. AID 686964. TR-FRET. Q9UBB5. 0.31% of 370,000 active; in the data active means inhibition above about 13%
SUMO1 PPI mod: SUMO1-SIM interaction modulation; P63165; SUMO1 binding to a labelled peptide, TR-FRET, 1 h; inhibition, % at 20 µM; 0.33% of 360,000 active; AID 602429; in the data active means inhibition above about 37%
DNMT1 inh: DNMT1 (human) enzyme inhibition. P26358. DNMT1 molecular beacon, Hinp1I cleavage, fluorescence. inhibition (reported as % activation of signal), % at 10 µM. 0.83% of 360,000 active; in the data active means inhibition above about 50%
HCV NS3 hel inh: blocks Hepatitis C virus NS3 helicase unwinding | 0.56% of 290,000 active | NS3 helicase DNA unwinding, Cy5 molecular beacon fluorescence | inhibition, % at 10.9 µM;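 active means inhibition above the mean of all tested compounds plus 3 SD, set per campaign, cut at about 35% in these data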
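Assay system: hepatitis C virus NS3 helicase domain fragment enzyme. Also added: annealed dual-labelled DNA beacon duplex, ATP-started. Timing: 1 h reaction at 25 °C, ATP-initiated. Technique: Cy5 fluorescence at 0 and 60 min, beacon hairpin quenching. Evaluation: % inhibition of unwinding. Replication: one well per compound.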
DSG3 Ab inh: blocks pemphigus antibody binding to human desmoglein-3. DSG3-coupled beads, scFv-anti-DSG3-GFP binding, flow cytometry; hits give low values. P32926. 0.48% of 310,000 active. binding (percent of control), % at 10 µM;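 active means binding more than 3 SD below its plate's average and above zero; inconclusive means below that plate limit but binding exactly zero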;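 further: hits lower antibody fragment binding to DSG3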
UHRF1 binding: UHRF1 methyl-DNA binding inhibition | 0.75% of 370,000 active | UHRF1 binding to methylated oligo, TR-FRET | inhibition, % at 4.4 µM | Q96T88; in the data active means inhibition above about 21%;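 further: UHRF1 SRA domain binding a hemimethylated CpG hairpin DNA probe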
Target sequence (Q96T88 whole entry, looked up, the tested form may be a part): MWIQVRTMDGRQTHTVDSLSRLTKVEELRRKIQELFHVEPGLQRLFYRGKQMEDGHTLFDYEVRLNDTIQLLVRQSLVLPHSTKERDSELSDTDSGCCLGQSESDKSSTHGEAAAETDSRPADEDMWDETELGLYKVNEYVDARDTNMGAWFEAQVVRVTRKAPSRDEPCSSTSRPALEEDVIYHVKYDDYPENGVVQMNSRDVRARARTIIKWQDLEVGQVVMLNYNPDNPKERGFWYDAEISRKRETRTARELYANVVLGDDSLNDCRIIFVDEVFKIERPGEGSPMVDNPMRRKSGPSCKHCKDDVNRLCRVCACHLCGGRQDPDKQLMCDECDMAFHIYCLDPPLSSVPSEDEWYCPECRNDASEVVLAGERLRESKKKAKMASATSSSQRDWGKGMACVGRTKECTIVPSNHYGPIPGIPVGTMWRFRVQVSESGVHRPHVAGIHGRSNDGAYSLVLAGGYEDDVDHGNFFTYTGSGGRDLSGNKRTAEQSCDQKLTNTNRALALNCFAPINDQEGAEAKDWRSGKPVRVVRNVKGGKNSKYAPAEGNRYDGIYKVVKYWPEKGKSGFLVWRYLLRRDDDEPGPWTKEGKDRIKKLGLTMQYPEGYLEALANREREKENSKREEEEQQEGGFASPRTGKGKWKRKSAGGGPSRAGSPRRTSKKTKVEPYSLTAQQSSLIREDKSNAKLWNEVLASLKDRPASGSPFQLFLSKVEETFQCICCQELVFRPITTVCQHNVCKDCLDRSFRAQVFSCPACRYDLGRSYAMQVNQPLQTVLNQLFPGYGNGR
Numbers stand for hits. The list is not random: actives were taken first. Their share in the collection is about 2.5%.

Results for OCC(O)C1OC(Nc2ccc(Br)cc2)C(O)C1O (stereo not given) ?
MBD2 DNA inh: inactive; SUMO1 PPI mod: inactive; DNMT1 inh: inactive; HCV NS3 hel inh: inactive; DSG3 Ab inh: inactive; UHRF1 binding: inactive

Results for CCN(CC)c1ccc(C2C(C(=O)Nc3ccccn3)=C(C)NC3=C2C(=O)CC(C)(C)C3)cc1 (stereo not given) ?
MBD2 DNA inh: inactive; SUMO1 PPI mod: inactive; DNMT1 inh: inactive; HCV NS3 hel inh: inactive; DSG3 Ab inh: inactive; UHRF1 binding: inactive

What do the screens show for `O=C(/C=C/c1ccco1)Oc1ccc(C(=S)N2CCOCC2)cc1`?
MBD2 DNA inh: inactive; SUMO1 PPI mod: inactive; DNMT1 inh: inactive; HCV NS3 hel inh: inactive; DSG3 Ab inh: inactive; UHRF1 binding: inactive

What do the screens show for `CC(=O)NNC(=S)NC(=O)C(c1ccccc1)c1ccccc1`?
MBD2 DNA inh: inactive; SUMO1 PPI mod: inactive; DNMT1 inh: inactive; HCV NS3 hel inh: inactive; DSG3 Ab inh: inactive; UHRF1 binding: inactive

What do the screens show for `Cc1cc(OCC(=O)NC2CC(C)(C)NC(C)(C)C2)c(C)cc1Br`?
MBD2 DNA inh: inactive; SUMO1 PPI mod: inactive; DNMT1 inh: inactive; HCV NS3 hel inh: inactive; DSG3 Ab inh: inactive; UHRF1 binding: inactive

How did O=C(Nc1ccc(N2CCOCC2)cc1)C1CC(=O)N(c2ccccc2)C1 (stereo not given) do in these assays?
MBD2 DNA inh: inactive; SUMO1 PPI mod: inactive; DNMT1 inh: inactive; HCV NS3 hel inh: inactive; DSG3 Ab inh: inactive; UHRF1 binding: inactive

Results for O=C(NCCCc1ccccc1)C1CCC(=O)N(Cc2ccc(Cl)cc2)C1 (stereo not given) ?
MBD2 DNA inh: inactive; SUMO1 PPI mod: inactive; DNMT1 inh: inactive; HCV NS3 hel inh: inactive; DSG3 Ab inh: inactive; UHRF1 binding: 21.2

What do the screens show for `O=C(O)CN1C(=O)/C(=C\c2cccc(OCc3ccc(Cl)cc3)c2)SC1=S`?
MBD2 DNA inh: inactive; SUMO1 PPI mod: inactive; DNMT1 inh: inactive; HCV NS3 hel inh: inactive; DSG3 Ab inh: inactive; UHRF1 binding: inactive

What do the screens show for `CCOC(=O)N1CCC2(O)CCCCC2C1c1ccc(F)cc1` (stereo not given)?
MBD2 DNA inh: inactive; SUMO1 PPI mod: inactive; DNMT1 inh: inactive; HCV NS3 hel inh: inactive; DSG3 Ab inh: 85.6; UHRF1 binding: inactive

Results for O=[N+]([O-])c1ccc(Sc2nc3ccccc3o2)c([N+](=O)[O-])c1 ?
MBD2 DNA inh: inactive; SUMO1 PPI mod: inactive; DNMT1 inh: 52; HCV NS3 hel inh: inactive; DSG3 Ab inh: inactive; UHRF1 binding: inactive

How did Cc1ccc(S(=O)(=O)N2CCN(C(=O)c3cc4c(s3)CCCC4)CC2)cc1 do in these assays?
MBD2 DNA inh: inactive; SUMO1 PPI mod: inactive; DNMT1 inh: inactive; DSG3 Ab inh: inconclusive; UHRF1 binding: inactive

What do the screens show for `O=c1oc2cc(O)ccc2c2ccccc12`?
MBD2 DNA inh: inactive; SUMO1 PPI mod: inactive; DNMT1 inh: inactive; HCV NS3 hel inh: inactive; DSG3 Ab inh: inactive; UHRF1 binding: inactive

How did Cc1ccc(N2C(=O)CC(Sc3ncn[nH]3)C2=O)cc1C (stereo not given) do in these assays?
MBD2 DNA inh: inactive; SUMO1 PPI mod: inactive; DNMT1 inh: inactive; HCV NS3 hel inh: inactive; DSG3 Ab inh: inactive; UHRF1 binding: 22.3

What do the screens show for `O=C(Nc1ccc2c(c1)[C@H]1C[C@@H](CC(=O)N3CCOCC3)O[C@@H](CO)[C@H]1O2)C1CCOCC1`?
MBD2 DNA inh: inactive; SUMO1 PPI mod: inactive; DNMT1 inh: inactive; UHRF1 binding: inactive

What do the screens show for `CC1=C(C(=O)N2CCCCCC2)CC(CC(=O)NCCCN(C)C)C(=O)N1Cc1ccc(C(C)(C)C)cc1` (stereo not given)?
MBD2 DNA inh: inactive; SUMO1 PPI mod: inactive; UHRF1 binding: inactive

Results for CN(c1ccccc1)S(=O)(=O)c1cc(C(=O)OCC(=O)c2c(N)n(C)c(=O)n(C)c2=O)ccc1Cl ?
MBD2 DNA inh: inactive; SUMO1 PPI mod: inactive; DNMT1 inh: inactive; DSG3 Ab inh: inactive; UHRF1 binding: inactive

Results for O=S1(=O)c2ccccc2OC(COCc2ccccc2)CN1C1CC1 (stereo not given) ?
MBD2 DNA inh: inactive; SUMO1 PPI mod: inactive; DNMT1 inh: inactive; DSG3 Ab inh: inactive; UHRF1 binding: 26

What do the screens show for `CC(=O)Nc1ccc(/C=N/NC(=O)c2cc(-c3ccco3)nc3ccccc23)cc1`?
MBD2 DNA inh: inactive; SUMO1 PPI mod: inactive; DNMT1 inh: inactive; HCV NS3 hel inh: inactive; DSG3 Ab inh: inactive; UHRF1 binding: inactive

What do the screens show for `COc1cc(Br)cc(/C=N/NC(=O)Cc2ccccc2)c1O`?
MBD2 DNA inh: inactive; SUMO1 PPI mod: inactive; DNMT1 inh: inactive; UHRF1 binding: inactive

What do the screens show for `COc1ccccc1CCc1nnc(CCC(=O)NC(C)Cc2ccsc2)o1` (stereo not given)?
MBD2 DNA inh: inactive; SUMO1 PPI mod: inactive; DNMT1 inh: inactive; HCV NS3 hel inh: inactive; DSG3 Ab inh: 8.6; UHRF1 binding: inactive

How did COC(=O)c1cc(C(=O)N2CCN(c3ccccc3OC)CC2)cc([N+](=O)[O-])c1 do in these assays?
MBD2 DNA inh: inactive; SUMO1 PPI mod: inactive; DNMT1 inh: inactive; HCV NS3 hel inh: inactive; DSG3 Ab inh: inactive; UHRF1 binding: inactive

How did CCCCn1c(-c2ccc(Br)cc2F)nc2c1c(=O)[nH]c(=O)n2CC(C)C do in these assays?
MBD2 DNA inh: inactive; SUMO1 PPI mod: inactive; DNMT1 inh: inactive; HCV NS3 hel inh: inactive; DSG3 Ab inh: 55.8; UHRF1 binding: inactive

How did O=S(=O)(c1ccccc1)c1nc(-c2ccccc2Cl)oc1NCCCN1CCOCC1 do in these assays?
MBD2 DNA inh: inactive; SUMO1 PPI mod: inactive; DNMT1 inh: inactive; DSG3 Ab inh: inactive; UHRF1 binding: 39.6

How did COc1ccc(N2CC(C(=O)Nc3ccc(S(=O)(=O)N4CCCC4)cc3)CC2=O)cc1 (stereo not given) do in these assays?
MBD2 DNA inh: inactive; SUMO1 PPI mod: inactive; DNMT1 inh: inactive; HCV NS3 hel inh: inactive; DSG3 Ab inh: 31; UHRF1 binding: inactive

How did CC(/C=N/n1c(-c2ccc(Cl)cc2)n[nH]c1=S)=C\c1ccco1 do in these assays?
MBD2 DNA inh: inactive; SUMO1 PPI mod: inactive; DNMT1 inh: inactive; HCV NS3 hel inh: inactive; DSG3 Ab inh: inactive; UHRF1 binding: inactive

Results for CC(C)c1nc2sc3c(=O)[nH]cnc3c2c2c1CCC2 ?
MBD2 DNA inh: inactive; SUMO1 PPI mod: inactive; DNMT1 inh: inactive; HCV NS3 hel inh: inactive; DSG3 Ab inh: inactive; UHRF1 binding: inactive

What do the screens show for `COc1ccc(C(=O)Cn2c3ccccc3n3nc(CCC(=O)O)c(=O)nc23)cc1OC`?
MBD2 DNA inh: inactive; SUMO1 PPI mod: inactive; DNMT1 inh: inactive; HCV NS3 hel inh: inactive; DSG3 Ab inh: inactive; UHRF1 binding: inactive

Results for O=c1oc2cc(O)ccc2c2oc3cc(O)ccc3c12 ?
MBD2 DNA inh: inactive; SUMO1 PPI mod: 47.6; DNMT1 inh: inactive; HCV NS3 hel inh: inactive; DSG3 Ab inh: inactive; UHRF1 binding: inactive

What do the screens show for `Cc1cccc2sc(N(CCCN(C)C)C(=O)c3sc4ccccc4c3Cl)nc12`?
MBD2 DNA inh: inactive; SUMO1 PPI mod: inactive; DNMT1 inh: inactive; HCV NS3 hel inh: inactive; DSG3 Ab inh: inactive; UHRF1 binding: inactive

How did NS(=O)(=O)c1ccc(N=Nc2c(O)ccc3ccccc23)cc1 do in these assays?
MBD2 DNA inh: inactive; SUMO1 PPI mod: inactive; DNMT1 inh: inactive; HCV NS3 hel inh: inactive; DSG3 Ab inh: 71.1; UHRF1 binding: inactive

What do the screens show for `COc1ccc(CCn2c(NN)nc3c2c(=O)[nH]c(=O)n3C)cc1`?
MBD2 DNA inh: inactive; SUMO1 PPI mod: inactive; DNMT1 inh: 75.2; HCV NS3 hel inh: inactive; DSG3 Ab inh: 78.8; UHRF1 binding: inactive

Assay outcomes (PubChem)
